Test results reported in ChEMBL document CHEMBL1157819, “Almiramides A-C: discovery and development of a new class of leishmaniasis lead compounds” (J Med Chem, 2010).
Converted amounts (≈) assume the structure as drawn. The source made the active and inactive calls. No cut-off for these calls is given here. Non-standard residues stand in square brackets, D forms with d. Residues, ends and D or L forms follow the SMILES beside them. *: point of attachment. Octanoyl(2R-Me,7,8-dehydro) = C=CCCCC[C@@H](C)C(=O)*; Oct7ynoyl(2R-Me) = C#CCCCC[C@@H](C)C(=O)*; NMeY = CN[C@@H](Cc1ccc(O)cc1)C(=O)O; NMeF = CN[C@@H](Cc1ccccc1)C(=O)O; X1 = CC(=O)CCCC[C@@H](C)C(=O)*; Oct(7)enoyl = C=CCCCCCC(=O)*; Oct(7)ynoyl = C#CCCCCCC(=O)*; NMeV = CN[C@H](C(=O)O)C(C)C; X5 = C#CCCCCC(C)CC(C)C(=O)*; Hept6ynoyl = C#CCCCCC(=O)*; X3 = CCCCCC[C@@H](C)C(=O)*; X6 = C#CCCCC[C@H](C)C(=O)*; NMeA = CN[C@@H](C)C(=O)O; X4 = C=CCCCCC(=O)*; X2 = C=CCCCC(=O)*

Legend:
[1] = Selectivity index, ratio of IC50 for african green monkey Vero cells to IC50 for Leishmania donovani; type: toxicity, cell-based; conditions: read-out: Ratio IC50
Vero = assay: Cytotoxicity against african green monkey Vero cells by MTT assay; type: cell-based; conditions: Chlorocebus sabaeus
Method in brief: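 Green monkey Vero kidney cells; cell proliferation read by MTT.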

Leishmania donovani [2] = assay: Antileishmanial activity against Leishmania donovani by DNA fluorescence assay; type: functional, organism-based
Leishmania donovani [3] = assay: Antileishmanial activity against Leishmania donovani at 10 ug/mL by DNA fluorescence assay; type: functional, organism-based
Method in brief: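 Leishmania donovani; parasite growth read by parasite DNA fluorescence, with amphotericin B as positive control.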

Plasmodium falciparum = assay: Antimalarial activity against chloroquine-resistant Plasmodium falciparum W2 at 13.5 uM after 48 hrs by fluorometric method; type: functional, organism-based
Trypanosoma cruzi [4] = assay: Antitrypanosomal activity against Trypanosoma cruzi Tulahuen infected in mouse 3T3 cells assessed as beta-galactosidase activity at 13.5 uM after 7 days by chagas bioassay; type: functional, organism-based; conditions: NIH3T3
Trypanosoma cruzi [5] = assay: Antitrypanosomal activity against Trypanosoma cruzi Tulahuen infected in mouse 3T3 cells assessed as beta-galactosidase activity after 7 days by chagas bioassay; conditions: NIH3T3, 168 h
Leishmania donovani [6] = assay: Antileishmanial activity against Leishmania donovani at 13.4 uM by DNA fluorescence assay; type: functional, organism-based

Row | SMILES | selectivity ratio [1] | IC50 (Vero) [µM] | IC50 (Leishmania donovani [2]) | also measured
1 | C#CCCCCC(=O)N(C)[C@H](C(=O)N(C)[C@H](C(=O)N(C)[C@H](C(=O)N(C)[C@@H](C)C(=O)N(C)[C@@H](Cc1ccccc1)C(=O)N(C)C)C(C)C)C(C)C)C(C)C (Hept6ynoyl-[NMeV][NMeV][NMeV][NMeA][NMeF]-NMe2) | 50.2 | 156 | 3.1 µM | –
2 | C#CCCCCC(=O)N(C)[C@H](C(=O)N(C)[C@H](C(=O)N(C)[C@H](C(=O)N(C)[C@@H](C)C(=O)N(C)[C@@H](Cc1ccccc1)C(=O)O)C(C)C)C(C)C)C(C)C (Hept6ynoyl-[NMeV][NMeV][NMeV][NMeA][NMeF]-OH) | 50.2 | 281 | 5.6 µM | –
3 | C#CCCCCC(=O)N(C)[C@H](C(=O)N(C)[C@H](C(=O)N(C)[C@H](C(=O)N(C)[C@@H](C)C(=O)N(C)[C@@H](Cc1ccccc1)C(=O)OC)C(C)C)C(C)C)C(C)C (Hept6ynoyl-[NMeV][NMeV][NMeV][NMeA][NMeF]-OMe) | – | 41.4 | > 14 µM | –
4 | C=CCCCC(=O)N(C)[C@H](C(=O)N(C)[C@H](C(=O)N(C)[C@H](C(=O)N(C)[C@@H](C)C(=O)N(C)[C@@H](Cc1ccccc1)C(=O)N(C)C)C(C)C)C(C)C)C(C)C (X2-[NMeV][NMeV][NMeV][NMeA][NMeF]-NMe2) | 13.9 | 93.1 | 6.7 µM | –
5 | C=CCCCCC(=O)N(C)[C@H](C(=O)N(C)[C@H](C(=O)N(C)[C@H](C(=O)N(C)[C@@H](C)C(=O)N(C)[C@@H](Cc1ccccc1)C(=O)N(C)C)C(C)C)C(C)C)C(C)C (X4-[NMeV][NMeV][NMeV][NMeA][NMeF]-NMe2) | 8.8 | 13.8 | 2.7 µM | –
6 | C=CCCCCC(=O)N(C)[C@H](C(=O)N(C)[C@H](C(=O)N(C)[C@H](C(=O)N(C)[C@@H](C)C(=O)N(C)[C@@H](Cc1ccccc1)C(=O)O)C(C)C)C(C)C)C(C)C (X4-[NMeV][NMeV][NMeV][NMeA][NMeF]-OH) | – | > 70 | > 14 µM | –
7 | C=CCCCCC(=O)N(C)[C@H](C(=O)N(C)[C@H](C(=O)N(C)[C@H](C(=O)N(C)[C@@H](C)C(=O)N(C)[C@@H](Cc1ccccc1)C(=O)OC)C(C)C)C(C)C)C(C)C (X4-[NMeV][NMeV][NMeV][NMeA][NMeF]-OMe) | – | 24.7 | > 14 µM | –
8 | C#CCCCCC(C)CC(C)C(=O)N(C)[C@@H](Cc1ccccc1)C(=O)N[C@@H](C)C(=O)N(C)[C@@H](C)C(=O)N(C)[C@@H](Cc1ccc(OC)cc1)C(N)=O (stereo not given in full) (X5-[NMeF]A[NMeA][NMeY](Me)-NH2) | – | – | – | Activity (Leishmania donovani [3]): inactive
9 | C#CCCCC[C@H](C)C(=O)N(C)[C@@H](Cc1ccccc1)C(=O)N[C@@H](C)C(=O)N(C)[C@@H](C)C(=O)N(C)[C@@H](Cc1ccc(OC)cc1)C(N)=O (X6-[NMeF]A[NMeA][NMeY](Me)-NH2) | – | – | – | Activity (Leishmania donovani [3]): inactive
10 | C#CCCCC[C@H](C)C(=O)N(C)[C@H](C(=O)N(C)[C@H](C(=O)N(C)[C@H](C(=O)N(C)[C@@H](Cc1ccccc1)C(N)=O)C(C)C)C(C)C)C(C)C (X6-[NMeV][NMeV][NMeV][NMeF]-NH2) | – | – | – | Activity (Leishmania donovani [3]): inactive
11 | C#CCCCC[C@H](C)C(=O)N(C)[C@H](C(=O)N(C)[C@H](C(=O)N(C)[C@H](C(=O)N(C)[C@H](C(N)=O)C(C)C)C(C)C)C(C)C)C(C)C (X6-[NMeV][NMeV][NMeV][NMeV]-NH2) | – | – | – | Activity (Leishmania donovani [3]): inactive
12 | C=CCCCCCC(=O)N(C)[C@H](C(=O)N(C)[C@H](C(=O)N(C)[C@H](C(=O)N(C)[C@@H](C)C(=O)N(C)[C@@H](Cc1ccccc1)C(=O)O)C(C)C)C(C)C)C(C)C ({Oct(7)enoyl}-[NMeV][NMeV][NMeV][NMeA][NMeF]-OH) | 46.9 | 192 | 4.1 µM | –
13 | C=CCCCCCC(=O)N(C)[C@H](C(=O)N(C)[C@H](C(=O)N(C)[C@H](C(=O)N(C)[C@@H](C)C(=O)N(C)[C@@H](Cc1ccccc1)C(=O)OC)C(C)C)C(C)C)C(C)C ({Oct(7)enoyl}-[NMeV][NMeV][NMeV][NMeA][NMeF]-OMe) | – | 18.8 | > 14 µM | –
14 | C#CCCCCCC(=O)N(C)[C@H](C(=O)N(C)[C@H](C(=O)N(C)[C@H](C(=O)N(C)[C@@H](C)C(=O)N(C)[C@@H](Cc1ccccc1)C(=O)N(C)C)C(C)C)C(C)C)C(C)C ({Oct(7)ynoyl}-[NMeV][NMeV][NMeV][NMeA][NMeF]-NMe2) | 27 | 159 | 5.9 µM | –
15 | C#CCCCCCC(=O)N(C)[C@H](C(=O)N(C)[C@H](C(=O)N(C)[C@H](C(=O)N(C)[C@@H](C)C(=O)N(C)[C@@H](Cc1ccccc1)C(=O)O)C(C)C)C(C)C)C(C)C ({Oct(7)ynoyl}-[NMeV][NMeV][NMeV][NMeA][NMeF]-OH) | – | > 68.9 | > 14 µM | –
16 | C#CCCCCCC(=O)N(C)[C@H](C(=O)N(C)[C@H](C(=O)N(C)[C@H](C(=O)N(C)[C@@H](C)C(=O)N(C)[C@@H](Cc1ccccc1)C(=O)OC)C(C)C)C(C)C)C(C)C ({Oct(7)ynoyl}-[NMeV][NMeV][NMeV][NMeA][NMeF]-OMe) | – | 27 | > 14 µM | –
17 | CC(=O)CCCC[C@@H](C)C(=O)N(C)[C@H](C(=O)N(C)[C@H](C(=O)N[C@H](C(=O)N(C)[C@@H](C)C(=O)N(C)[C@@H](Cc1ccccc1)C(N)=O)C(C)C)C(C)C)C(C)C [ALMIRAMIDE A] (X1-[NMeV][NMeV]V[NMeA][NMeF]-NH2) | – | 113 | > 13.5 µM | Activity (Plasmodium falciparum): inactive; Activity (Trypanosoma cruzi [4]): inactive
18 | C#CCCCC[C@@H](C)C(=O)N(C)[C@H](C(=O)N(C)[C@H](C(=O)N[C@H](C(=O)N(C)[C@@H](C)C(=O)N(C)[C@@H](Cc1ccccc1)C(N)=O)C(C)C)C(C)C)C(C)C [ALMIRAMIDE B] ({Oct7ynoyl(2R-Me)}-[NMeV][NMeV]V[NMeA][NMeF]-NH2) | 21.8 | 52.3 | 2.4 µM | Activity (Plasmodium falciparum): inactive; Activity (Trypanosoma cruzi [4]): inactive
19 | C=CCCCC[C@@H](C)C(=O)N(C)[C@H](C(=O)N(C)[C@H](C(=O)N[C@H](C(=O)N(C)[C@@H](C)C(=O)N(C)[C@@H](Cc1ccccc1)C(N)=O)C(C)C)C(C)C)C(C)C [ALMIRAMIDE C] ({Octanoyl(2R-Me,7,8-dehydro)}-[NMeV][NMeV]V[NMeA][NMeF]-NH2) | 17.4 | 33.1 | 1.9 µM | Activity (Plasmodium falciparum): inactive; Activity (Trypanosoma cruzi [4]): inactive
20 | C[C@@H]1[C@H](O)[C@@H](C)/C=C/C=C/C=C/C=C/C=C/C=C/C=C/[C@H](O[C@@H]2O[C@H](C)[C@@H](O)[C@H](N)[C@@H]2O)C[C@@H]2O[C@](O)(C[C@@H](O)C[C@@H](O)[C@H](O)CC[C@@H](O)C[C@@H](O)CC(=O)O[C@H]1C)C[C@H](O)[C@H]2C(=O)O [AMPHOTERICIN B] | – | – | 0.08 µg/mL | –
21 | CCCCCCCCCCCCCCCCOP(=O)([O-])OCC[N+](C)(C)C [MILTEFOSINE] | – | – | 0.5 µM | –
22 | C#CCCCC[C@@H](C)C(=O)N(C)[C@H](C(=O)N(C)[C@H](C(=O)N(C)[C@H](C(=O)N(C)[C@@H](C)C(=O)N(C)[C@@H](Cc1ccccc1)C(N)=O)C(C)C)C(C)C)C(C)C [MONOMETHYLALMIRAMIDE B] ({Oct7ynoyl(2R-Me)}-[NMeV][NMeV][NMeV][NMeA][NMeF]-NH2) | – | – | 1.6 µM | –
23 | CC1CS(=O)(=O)CCN1/N=C/c1ccc([N+](=O)[O-])o1 (stereo not given) [NIFURTIMOX] | – | – | – | IC50 (Trypanosoma cruzi [5]): 3 µg/mL (≈ 10.4 µM)
24 | C#CCCCC[C@@H](C)C(=O)N(C)[C@H](C(=O)N(C)[C@H](C(=O)N(C)[C@H](C(=O)N(C)[C@@H](C)C(=O)N(C)[C@@H](Cc1ccccc1)C(=O)N(C)C)C(C)C)C(C)C)C(C)C [PERMETHYLALMIRAMIDE B] ({Oct7ynoyl(2R-Me)}-[NMeV][NMeV][NMeV][NMeA][NMeF]-NMe2) | – | – | 2.3 µM | –
25 | CCCCCC[C@@H](C)C(=O)N(C)[C@H](C(=O)N(C)[C@H](C(=O)N[C@H](C(=O)N(C)[C@@H](C)C(=O)N(C)[C@@H](Cc1ccccc1)C(N)=O)C(C)C)C(C)C)C(C)C [TETRAHYDROALMIRAMIDE B] (X3-[NMeV][NMeV]V[NMeA][NMeF]-NH2) | – | – | > 13.7 µM | Activity (Leishmania donovani [6]): inactive
